These results are taken from ChEMBL document CHEMBL1127677, “The novel Ins(1,4,5)P3 analogue 3-amino-3-deoxy-Ins(1,4,5)P3: a pH-dependent Ins(1,4,5)P3 receptor partial agonist in SH-SY5Y neuroblastoma cells” (J Med Chem, 1994).

Assay [1] can be described thus: Calcium mobilization in saponin permeabilised SH-SY5Y neuroblastoma cells at a pH of 7.6. As to conditions: Homo sapiens. It is filed as functional, cell-based. Summed up: (§1)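 SH-SY5Y cells were preloaded with 45Ca2+ and permeabilized with saponin. Release from Ins(1,4,5)P3-sensitive stores was measured in cytosolic-like buffer at pH 6.8, 7.2 or 7.6, at 20–22 °C. Release was normalized to 100% using 30 μM Ins(1,4,5)P3 as an internal standard in each experiment. EC50 from curve fitting, mean ± sem, n = 4.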

Assay [2] concerns the target T1, Type 1 InsP3 receptor isoform S2 (Sus scrofa, UniProt P79248). Briefly: Binding affinity against IP3 receptor in pig cerebellar membranes at a pH of 6.8 using [3H]Ins(1,4,5)P3 as the radioligand. It is filed as cell membranes, Cerebellum, Membrane. Summed up:
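[3H]Ins(1,4,5)P3 displacement using pig cerebellar P2 membranes, assayed at pH 6.8. Buffer: 25 mM Tris/maleate, 5 mM NaHCO3, 1 mM EDTA, 0.25 mM DTT. Increasing ligand concentrations were incubated with 1.5 nM radioligand and about 70 μg membrane protein for 30 min at 4 °C. Bound ligand was separated by centrifugation. Nonspecific binding was taken with 10 μM Ins(1,4,5)P3. IC50 from curve fitting, mean ± sem, n = 3.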

Assay [3] is described as follows: Calcium mobilization in saponin permeabilised SH-SY5Y neuroblastoma cells at a pH of 6.8. In kind it is functional, cell-based. The conditions noted are these: Homo sapiens. Summed up:
as §1
In general terms: Calcium assays in cells follow changes in intracellular calcium, usually with a dye or a luminescent sensor.

Assay [4] is described as follows: Calcium mobilization in saponin permeabilised SH-SY5Y neuroblastoma cells at a pH of 7.2. In kind it is functional, cell-based. The conditions noted are these: Homo sapiens. Summed up: as §1
Assay [5] addresses T1, Type 1 InsP3 receptor isoform S2. Briefly: Binding affinity against IP3 receptor in pig cerebellar membranes at a pH of 7.6 using [3H]Ins(1,4,5)P3 as the radioligand. In kind it is cell membranes, Cerebellum, Membrane. The method in brief:
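[3H]Ins(1,4,5)P3 displacement using pig cerebellar P2 membranes, assayed at pH 7.6. Buffer: 25 mM Tris/maleate, 5 mM NaHCO3, 1 mM EDTA, 0.25 mM DTT. Increasing ligand concentrations were incubated with 1.5 nM radioligand and about 50 μg membrane protein for 30 min at 4 °C. Bound ligand was separated by centrifugation. Nonspecific binding was taken with 10 μM Ins(1,4,5)P3. IC50 from curve fitting, mean ± sem, n = 3.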

As a reminder, the EC50 is the concentration giving half of the maximal effect. Broadly, the IC50 is the midpoint of a concentration-inhibition curve. The low end stands for inhibition by little substance, the high end for a need for much substance.

T1 sequence (P79248 whole entry, canonical isoform): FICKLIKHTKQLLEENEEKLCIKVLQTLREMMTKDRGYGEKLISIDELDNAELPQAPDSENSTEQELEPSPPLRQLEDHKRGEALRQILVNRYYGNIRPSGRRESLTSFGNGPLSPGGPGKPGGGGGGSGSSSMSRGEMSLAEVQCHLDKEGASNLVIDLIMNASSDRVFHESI

In the case of `NC1C(O)C(OP(=O)(O)O)C(O)C(OP(=O)(O)O)C1OP(=O)(O)O` (stereo unspecified), the EC50 in assay [1] turned out to be 1.49 µM; in assay [3] it was 3.68 µM; in assay [4] it was 1.07 µM. The IC50 in assay [2] is 9.11 µM; in assay [5], 5.65 µM.
In the case of `OC1C(OP(O)(O)=S)C(O)C(OP(O)(O)=S)C(OP(O)(O)=S)C1OP(O)(O)=S` (stereo unspecified), the EC50 in assay [3] is 5.32 µM.
For `OC1C(O)C(OP(O)(O)=S)C(OP(O)(O)=S)C(O)C1OP(O)(O)=S` (stereo unspecified), the EC50 turned out to be 0.107 µM in assay [1], 0.255 µM in assay [3] and 0.052 µM in assay [4]. For the same compound, the IC50 came to 0.078 µM in assay [2] and 0.061 µM in assay [5].
